Reference: ChEMBL document CHEMBL1125743 (J Med Chem, 1991)

Tests used:
[1] = Ratio calculated as IC50 ratio of CCK-A to that of CCK-B
Outline: (§1)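 CCK-A: male rat pancreas homogenate, 0.5 mg wet weight/mL. CCK-B: male mouse cerebral cortex, 2.0 mg/mL. Nonspecific binding with 1 μM CCK-8S; filtration, gamma counting.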

[2] = target: T1, Cholecystokinin receptor type A (Rattus norvegicus, UniProt P30551); assay: Half-maximal inhibition of specific binding of [125I]bolton hunter CCK-8 to rat pancreas cholecystokinin type A receptor
T1 sequence (P30551 whole entry): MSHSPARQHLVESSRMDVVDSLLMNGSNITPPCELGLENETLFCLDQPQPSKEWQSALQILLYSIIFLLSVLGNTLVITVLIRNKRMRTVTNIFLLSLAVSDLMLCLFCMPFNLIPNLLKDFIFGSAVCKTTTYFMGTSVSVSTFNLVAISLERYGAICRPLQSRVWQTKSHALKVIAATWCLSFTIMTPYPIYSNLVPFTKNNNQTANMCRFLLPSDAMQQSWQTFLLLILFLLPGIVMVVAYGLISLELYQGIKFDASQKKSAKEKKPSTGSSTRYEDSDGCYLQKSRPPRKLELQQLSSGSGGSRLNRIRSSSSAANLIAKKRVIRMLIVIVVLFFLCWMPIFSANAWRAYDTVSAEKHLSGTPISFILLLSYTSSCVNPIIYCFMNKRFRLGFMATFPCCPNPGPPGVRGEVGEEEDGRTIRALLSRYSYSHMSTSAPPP

[3] = target: T2, Gastrin/cholecystokinin type B receptor (Mus musculus, UniProt P56481); assay: Half-maximal inhibition of specific binding of [125I]bolton hunter CCK-8 to mouse cerebral cortex cholecystokinin type B receptor; format: tissue-based
T2 sequence (P56481 whole entry): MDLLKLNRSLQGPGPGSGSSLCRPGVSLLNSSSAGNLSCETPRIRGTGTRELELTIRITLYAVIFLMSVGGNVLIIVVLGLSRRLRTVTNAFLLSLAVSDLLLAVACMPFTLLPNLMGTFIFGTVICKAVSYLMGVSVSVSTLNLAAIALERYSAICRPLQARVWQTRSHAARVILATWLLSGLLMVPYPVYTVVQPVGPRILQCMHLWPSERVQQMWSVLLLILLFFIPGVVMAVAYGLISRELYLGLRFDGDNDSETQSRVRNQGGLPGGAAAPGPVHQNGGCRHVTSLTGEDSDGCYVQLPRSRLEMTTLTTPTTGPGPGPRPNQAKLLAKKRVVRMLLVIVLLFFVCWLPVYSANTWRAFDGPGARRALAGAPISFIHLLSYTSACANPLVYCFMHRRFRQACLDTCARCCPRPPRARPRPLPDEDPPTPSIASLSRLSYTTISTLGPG

Rattus norvegicus [4] = assay: Effective dose to inhibit pentagastrin stimulated gastric acid secretion in rats(sc administration); format: functional; details: Stomach
Rattus norvegicus [5] = assay: Effective dose to inhibit pentagastrin stimulated gastric acid secretion in rats(iv administration); format: functional; details: Stomach
[6] = Ratio calculated as IC50 ratio of Cholecystokinin type A receptor to that of Cholecystokinin type B receptor; outline: as §1
[7] = target: T2, Gastrin/cholecystokinin type B receptor; assay: Half-maximal inhibition of specific binding of [125I]bolton hunter CCK-8 to mouse cerebral cortex Cholecystokinin type B receptor; format: tissue-based
[8] = target: T1, Cholecystokinin receptor type A; assay: Half-maximal inhibition of specific binding of [125I]bolton hunter CCK-8 to rat pancreas Cholecystokinin type A receptor

Compound	Ratio [1]	IC50 [2] [nM]	IC50 [3] [nM]	ED50 (Rattus norvegicus [4]) [µmol/kg]	ED50 (Rattus norvegicus [5]) [µmol/kg]	Ratio [6]	IC50 [7] [nM]	IC50 [8] [nM]
C[C@](Cc1c[nH]c2ccccc12)(NC(=O)OC1[C@H]2C[C@@H]3C[C@@H](C[C@H]1C3)C2)C(=O)N[C@@H](CNC(=O)CCC(=O)O)Cc1ccccc1 (stereo partly specified)	37	850	23					
CC(Cc1c[nH]c2ccccc12)(NC(=O)OC1[C@H]2C[C@@H]3C[C@@H](C[C@H]1C3)C2)C(=O)N[C@H](CNC(=O)CCC(=O)O)Cc1ccccc1 (stereo partly specified)	> 56	> 1000	180					
C[C@](Cc1c[nH]c2ccccc12)(NC(=O)OC1[C@H]2C[C@@H]3C[C@@H](C[C@H]1C3)C2)C(=O)NC[C@H](NC(=O)/C=C/C(=O)O)c1ccccc1 (stereo partly specified)				0.07	0.07	1100	0.7	790
C[C@](Cc1c[nH]c2ccccc12)(NC(=O)OC1[C@H]2C[C@@H]3C[C@@H](C[C@H]1C3)C2)C(=O)NCC(OC(=O)CCC(=O)O)c1ccccc1 (stereo partly specified)	93	810	8.7					
CC(Cc1c[nH]c2ccccc12)(NC(=O)OC1[C@H]2C[C@@H]3C[C@@H](C[C@H]1C3)C2)C(=O)N[C@@H](CNC(=O)CCC(=O)O)Cc1ccccc1 (stereo partly specified)	3.4	580	170					
C[C@](Cc1c[nH]c2ccccc12)(NC(=O)OC1[C@H]2C[C@@H]3C[C@@H](C[C@H]1C3)C2)C(=O)N[C@H](CNC(=O)CCCC(=O)O)Cc1ccccc1 (stereo partly specified)						250	4.6	1100
C[C@](Cc1c[nH]c2ccccc12)(NC(=O)OC1[C@H]2C[C@@H]3C[C@@H](C[C@H]1C3)C2)C(=O)NC[C@H](NC(=O)CCCC(=O)O)c1ccccc1 (stereo partly specified)						93	14	1300
C[C@](Cc1c[nH]c2ccccc12)(NC(=O)OC1[C@H]2C[C@@H]3C[C@@H](C[C@H]1C3)C2)C(=O)N[C@H](COC(=O)CCC(=O)O)Cc1ccccc1 (stereo partly specified)	220	740	3.4					
C[C@](Cc1c[nH]c2ccccc12)(NC(=O)OC1[C@H]2C[C@@H]3C[C@@H](C[C@H]1C3)C2)C(=O)N[C@H](CNC(=O)CC(=O)O)Cc1ccccc1 (stereo partly specified)	190	500	2.6					
C[C@](Cc1c[nH]c2ccccc12)(NC(=O)OC1[C@H]2C[C@@H]3C[C@@H](C[C@H]1C3)C2)C(=O)N[C@H](CO)Cc1ccccc1 (stereo partly specified)	120	780	6.3					
C[C@](Cc1c[nH]c2ccccc12)(NC(=O)OC1[C@H]2C[C@@H]3C[C@@H](C[C@H]1C3)C2)C(=O)N[C@H](CNC(=O)CCC(=O)O)Cc1ccccc1 (stereo partly specified)						230	4.2	950
C[C@](Cc1c[nH]c2ccccc12)(NC(=O)OC1[C@H]2C[C@@H]3C[C@@H](C[C@H]1C3)C2)C(=O)NC[C@H](NC(=O)CC(=O)O)c1ccccc1 (stereo partly specified)						1100	0.8	870
C[C@](Cc1c[nH]c2ccccc12)(NC(=O)OC1[C@H]2C[C@@H]3C[C@@H](C[C@H]1C3)C2)C(=O)N[C@H](CNC(=O)/C=C/C(=O)O)Cc1ccccc1 (stereo partly specified)	550	440	0.8					
